Calls of active or inactive are those of the source. The calls are words filed in the database; no cut-off is given here.
Experiments:
Assay type in all cases: cell-based
[1] = test system: HEK293; test: Inhibition of wild-type human SLACK expressed in HEK293 cells assessed as efficacy at 30 uM by thallium flux assay relative to control
Summary of the method: (§1)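 Stable monoclonal HEK293 lines (WT or A934T SLACK) plated 20,000 cells/well; loaded 1 h at room temperature with Thallo-AM dye, 1.25 mM probenecid, masking dye, 0.3% Pluronic F-127 in buffer with 2.7 mM RbCl, pH 7.3. Compound preincubated 120 s, then Tl2SO4 stimulus (2.5 mM); fluorescence read 120 s. Concentration–response 1.5 nM–30 μM in half-log steps, ≥3 replicate wells.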

[2] = test system: HEK293; test: (§2) Inhibition of wild-type human SLACK expressed in HEK293 cells by thallium flux assay; summary of the method: as §1
[3] = test system: HEK293; test: Activation of wild-type human SLACK expressed in HEK293 cells assessed as efficacy at 30 uM by thallium flux assay relative to control
[4] = as §2; summary of the method: as §1

| Compound | Efficacy [1] | inhibition [2] | other results |
| --- | --- | --- | --- |
| O=S(=O)(c1ccc(Cl)cc1)N1CC(c2nc(-c3ccsc3)no2)C1 | inactive | inactive |  |
| O=S(=O)(c1ccccc1Cl)N1CC(c2nc(-c3ccsc3)no2)C1 |  |  | Efficacy ([3]; filed as activator): 47% |
| CCOc1ccccc1S(=O)(=O)N1CC(c2cc(-c3ccc(F)cc3)no2)C1 | inactive | inactive |  |
| O=S(=O)(c1ccccc1N1CCCC1)N1CC(c2nc(-c3ccc(F)cc3)no2)C1 | 92% |  |  |
| CCOc1ccccc1C(=O)N1CC(c2nc(-c3ccsc3)no2)C1 |  |  | Efficacy [3]: 18% |
| CCCCOc1ccccc1S(=O)(=O)N1CC(c2nc(-c3ccsc3)no2)C1 | inactive | inactive |  |
| CCOc1ccccc1S(=O)(=O)N1CC(c2nc(-c3cccc(Cl)c3)no2)C1 | inactive | inactive |  |
| O=S(=O)(c1ccccc1OC1CCCC1)N1CC(c2nc(-c3ccc(F)cc3)no2)C1 | 93% |  |  |
| Cc1cccc(S(=O)(=O)N2CC(c3nc(-c4ccsc4)no3)C2)c1 |  |  | Efficacy [3]: < 10% |
| CCOc1ccccc1S(=O)(=O)N1CC(c2nc(-c3ccccc3OC)no2)C1 |  |  | Efficacy [3]: 18% |
| CCOc1ccccc1S(=O)(=O)N1CC(c2cc(-c3ccc(F)cc3)n[nH]2)C1 |  |  | Efficacy [3]: 24% |
| CCOc1ccccc1S(=O)(=O)N1CC(c2cn(-c3ccc(F)cc3)nn2)C1 |  |  | Efficacy ([3]; filed as activator): 41% |
| CCOc1ccccc1S(=O)(=O)N1CC(c2nc(-c3ccc(Cl)cc3F)no2)C1 | 99% |  | IC50 [4]: 7.2 µM |
| CCOc1ccccc1S(=O)(=O)N1CC(c2nc(-c3cccc(C)c3)no2)C1 | < 10% |  |  |
| O=S(=O)(c1ccccc1F)N1CC(c2nc(-c3ccsc3)no2)C1 |  |  | Efficacy [3]: 30% |
| O=S(=O)(c1cccn2ncnc12)N1CC(c2nc(-c3ccc(F)cc3)no2)C1 |  |  | Efficacy [3]: 16% |
| O=S(=O)(c1cccn2ccnc12)N1CC(c2nc(-c3ccc(F)cc3)no2)C1 |  |  | Efficacy ([3]; filed as activator): 48% |
| CCOc1ccccc1S(=O)(=O)N1CC(c2nc(-c3ncccn3)no2)C1 | inactive | inactive |  |
| O=S(=O)(c1cccc2ccoc12)N1CC(c2nc(-c3ccc(F)cc3)no2)C1 |  |  | Efficacy [3]: 37% |
| CCOc1ccccc1S(=O)(=O)c1ccc(-c2nc(-c3ccc(F)cc3)no2)cc1 | inactive | inactive |  |

| Compound | Efficacy [1] | inhibition [2] | other results |
| --- | --- | --- | --- |
| CCOc1ccccc1S(=O)(=O)N1CC(c2nc(-c3nccs3)no2)C1 | inactive | inactive |  |
| CCOc1ccccc1S(=O)(=O)N1CC(c2nc(-c3cccc(F)c3)no2)C1 | inactive | inactive |  |
| O=S(=O)(c1ccccc1OC1COC1)N1CC(c2nc(-c3ccc(F)cc3)no2)C1 |  |  | Efficacy ([3]; filed as activator): 43% |
| CCOc1ccccc1S(=O)(=O)N1CC(c2nc(-c3ccncc3)no2)C1 | inactive | inactive |  |
| CCOc1ccccc1S(=O)(=O)N1CC(c2noc(-c3ccc(F)cc3)n2)C1 | 45% |  |  |
| CCOc1ccccc1S(=O)(=O)N1CC(c2cc(-c3ccc(F)cc3)on2)C1 | inactive | inactive |  |
| CCOc1ccccc1S(=O)(=O)N1CC(c2nc(-c3ccc(F)cc3)cn2C)C1 | 47% |  |  |
| CCOc1ccccc1S(=O)(=O)N1CC(c2nc(-c3ccccc3C)no2)C1 |  |  | Efficacy [3]: < 10% |
| CCOc1ccccc1S(=O)(=O)N1CC[C@@H](c2nc(-c3ccc(F)cc3)no2)C1 | 31% |  | IC50 [4]: > 10 µM |
| CCOc1ccccc1S(=O)(=O)N1CC(c2nc(-c3ccco3)no2)C1 | 44% |  |  |
| CCOc1ccccc1S(=O)(=O)N1CC(c2nnc(-c3ccc(F)cc3)o2)C1 |  |  | Efficacy [3]: < 10% |
| CCOc1ccccc1S(=O)(=O)N1CC(c2nc(-c3ccccc3)no2)C1 | 51% |  |  |
| CCOc1ccccc1S(=O)(=O)N1CC(c2nc(-c3cnsc3)no2)C1 | 106% |  | IC50 [4]: 6.6 µM |
| CCOc1ccccc1S(=O)(=O)N1CC(c2nc(-c3ccc(C(F)(F)F)cc3)no2)C1 | 95% |  | IC50 [4]: 3.8 µM |
| CCOc1ccccc1S(=O)(=O)N1CC(c2nc(-c3ccc(C)cc3)no2)C1 | inactive | inactive |  |
| O=S(=O)(c1ccccc1OCC1CC1)N1CC(c2nc(-c3ccc(F)cc3)no2)C1 | 95% |  |  |
| CCOc1ccccc1S(=O)(=O)N1CC(c2nc(-c3cccc(OC)c3)no2)C1 |  |  | Efficacy [3]: < 10% |
| CCOc1ccccc1S(=O)(=O)N1CC(c2nc(-c3ccc(F)cn3)no2)C1 | inactive | inactive |  |
| O=S(=O)(c1cccn2cnnc12)N1CC(c2nc(-c3ccc(F)cc3)no2)C1 |  |  | Efficacy [3]: 14% |
| CCOc1ccccc1S(=O)(=O)N1CC(c2nc(-c3ccccc3F)no2)C1 | 88% |  |  |

Source: ChEMBL document CHEMBL5390224, “Design, synthesis, and biological evaluation of a novel series of 1,2,4-oxadiazole inhibitors of SLACK potassium channels: Identification of in vitro tool VU0935685” (Bioorg Med Chem, 2023)
